In ChEMBL document CHEMBL1158096, “Cytotoxic triterpenoids from the leaves of Microtropis fokienensis” (J Nat Prod, 2006) one finds Activity and IC50 data, which are given here for 14 molecules.

The subject of experiment [1] is MDA-MB-231. The experiment in a line: Cytotoxicity against human MDA-MB-231 cells after 3 days by MTT method. The format is functional, cell-based. The essentials:
(§1)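 Freshly trypsinized cells seeded at 5000-10 000 per well; compounds added from DMSO stocks. After 3 days in culture, attached cells incubated with MTT ([…], 1 h), solubilized in DMSO, absorbance read at 550 nm. IC50 = concentration reducing cell growth by 50%. Mean of two to three separate experiments, each in triplicate.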

Experiment [2] deals with A549. The experiment in a line: Cytotoxicity against human A549 cells after 3 days by MTT method. It is filed as functional, cell-based. The essentials:
as §1

For experiment [3], the system named is Hep 3B2. The experiment in a line: (§2) Cytotoxicity against human Hep3B cells after 3 days by MTT method. The format is functional, cell-based. The essentials: as §1
(Formazan colour is commonly taken as a measure of viable cells.)

Experiment [4] concerns HepG2. The experiment can be described thus: (§3) Cytotoxicity against human Hep G2 cells after 3 days by MTT method. It is filed as functional, cell-based. The essentials: as §1
Experiment [5] concerns MCF7. The experiment in a line: Cytotoxicity against human MCF7 cells after 3 days by MTT method. It is filed as functional, cell-based. In short, it runs like this:
as §1

Experiment [6] is described as follows: as §3. It is filed as functional, cell-based. To be noted: HepG2, 72 h. In short, it runs like this:
as §1

The nature of experiment [7]: as §2. It is filed as functional, cell-based, Hep 3B2. To be noted: 72 h. In short, it runs like this: as §1

Each structure is given as a SMILES string. Values after ≈ are worked out from the molar mass of the structure shown. Active and inactive are the calls of the source. No cut-off for these calls is given here.

On to `C[C@H]1[C@H](C)CC[C@@]23CC[C@]4(C)[C@@](C=C[C@@H]5[C@@]6(C)CC[C@H](O)C(C)(C)[C@@H]6CC[C@]54C)(OC2)[C@H]13`, for which the outcome in experiment [1], in experiment [2], in experiment [3], in experiment [4] and in experiment [5] was inactive.

For `Oc1cc(O)c2c(c1)O[C@H](c1ccc(O)c(O)c1)[C@H](O)C2`, the result in experiment [1], in experiment [2], in experiment [3], in experiment [4] and in experiment [5] was inactive.

Usually IC50 stands for the concentration needed to halve the response being measured. Read a high IC50 as lower potency. Regarding `CO[C@@H]1C=C2[C@@H]3[C@@H](C)[C@H](C)CC[C@]3(CO)CC[C@@]2(C)[C@]2(C)CC[C@H]3C(C)(C)[C@@H](O)CC[C@]3(C)[C@@H]12`, the outcome in experiment [1], in experiment [2], in experiment [3] and in experiment [5] was inactive. For the same molecule, in experiment [6], inhibition was half-maximal at 4.6 µg/mL (≈ 9.73 µM) (IC50).

As to `COC(=O)/C=C/c1ccc(O)cc1`, the outcome in experiment [1], in experiment [2], in experiment [3], in experiment [4] and in experiment [5] was inactive.

`C[C@H]1[C@H](C)CC[C@]2(CO)CC[C@]3(C)C(=CC[C@@H]4[C@@]5(C)CC[C@H](O)C(C)(C)[C@@H]5CC[C@]43C)[C@H]12`: the outcome in experiment [1], in experiment [2], in experiment [3], in experiment [4] and in experiment [5] was inactive.

Take `CC1(C)C(=O)CC[C@]2(C)[C@H]3C=C[C@]45OC[C@@]6(CC[C@](C)(CO)C[C@H]64)CC[C@@]5(C)[C@]3(C)CC[C@@H]12`: the result in experiment [1], in experiment [2], in experiment [3], in experiment [4] and in experiment [5] was inactive.

Take `O=c1c(O)c(-c2ccc(O)cc2)oc2cc(O)cc(O)c12`: the outcome in experiment [1], in experiment [2], in experiment [3], in experiment [4] and in experiment [5] was inactive.

As to `C[C@H]1[C@H](C)CC[C@@]23CC[C@]4(C)[C@@](C=C[C@@H]5[C@@]6(C)CC[C@H](O)[C@@](C)(CO)[C@@H]6CC[C@]54C)(OC2)[C@H]13`, the result in experiment [1], in experiment [2], in experiment [3], in experiment [4] and in experiment [5] was inactive.

Regarding `CC1(C)CC[C@@]23CC[C@]4(C)[C@@](C=C[C@@H]5[C@@]6(C)CC[C@H](O)C(C)(C)[C@@H]6CC[C@]54C)(OC2)[C@@H]3C1`, the result in experiment [1], in experiment [2], in experiment [3], in experiment [4] and in experiment [5] was inactive.

For the molecule `C[C@H]1[C@H](C)CC[C@@]23CC[C@@]4(C)[C@]5(C)CC[C@@H]6[C@](C)(CC[C@H](O)[C@@]6(C)CO)[C@H]5CC(=O)[C@]4(OC2)[C@H]13` [MICROFOKIENOXANE C], the result in experiment [1], in experiment [2] and in experiment [5] was inactive. The IC50 in experiment [7] was determined as 4.5 µg/mL (≈ 9.52 µM); in experiment [6], 3.8 µg/mL (≈ 8.04 µM).

With `CO[C@@H]1C=C2[C@@H]3[C@@H](C)[C@H](C)CC[C@]3(C)CC[C@@]2(C)[C@]2(C)CC[C@H]3C(C)(C)[C@@H](O)CC[C@]3(C)[C@@H]12`, the result in experiment [1], in experiment [2], in experiment [3], in experiment [4] and in experiment [5] was inactive.

Consider `C=C(CO)[C@@H]1CC[C@]2(C)CC[C@]3(C)[C@H](CC[C@@H]4[C@@]5(C)CC[C@H](O)C(C)(C)[C@@H]5CC[C@]43C)[C@@H]12`, for which the result in experiment [1], in experiment [2], in experiment [3], in experiment [4] and in experiment [5] was inactive.

With `C=C(CO)[C@@H]1CC[C@]2(CO)CC[C@]3(C)[C@H](CC[C@@H]4[C@@]5(C)CC[C@H](O)C(C)(C)[C@@H]5CC[C@]43C)[C@@H]12`, the outcome in experiment [1], in experiment [2], in experiment [3], in experiment [4] and in experiment [5] was inactive.

Consider `C[C@H]1[C@H](C)CC[C@]23CO[C@@]4(C=C[C@@H]5[C@@]6(C)CC[C@H](O)C(C)(C)[C@@H]6CC[C@@]5(C)[C@]4(C)C[C@@H]2O)[C@H]13`, for which the outcome in experiment [1], in experiment [2], in experiment [3], in experiment [4] and in experiment [5] was inactive.
